The text below walks through data of ChEMBL document CHEMBL1133285, “Simple bi- and tricyclic inhibitors of human steroid 5alpha-reductase” (Bioorg Med Chem Lett, 2000).

For orientation: IC50 means the concentration at which inhibition is half-maximal. A high value points to a need for much substance. As a reminder, the inhibition is the drop in the measured response relative to a control, in per cent.

Experiment [1] addresses T1, 3-oxo-5-alpha-steroid 4-dehydrogenase 1 (Homo sapiens, UniProt P18405).
T1 sequence (P18405 whole entry): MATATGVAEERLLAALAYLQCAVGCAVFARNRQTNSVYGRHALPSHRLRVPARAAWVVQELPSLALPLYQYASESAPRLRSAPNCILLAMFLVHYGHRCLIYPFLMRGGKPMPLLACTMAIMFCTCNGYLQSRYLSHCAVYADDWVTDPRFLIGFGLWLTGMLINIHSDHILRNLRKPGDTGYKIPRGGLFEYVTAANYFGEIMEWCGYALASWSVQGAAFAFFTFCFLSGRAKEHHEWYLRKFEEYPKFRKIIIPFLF
The experiment in a line: In vitro inhibitory activity against Steroid 5-alpha-reductase type I.

Experiment [2] has as its target T2, 3-oxo-5-alpha-steroid 4-dehydrogenase 2 (Homo sapiens) (UniProt P31213).
T2 sequence (whole entry): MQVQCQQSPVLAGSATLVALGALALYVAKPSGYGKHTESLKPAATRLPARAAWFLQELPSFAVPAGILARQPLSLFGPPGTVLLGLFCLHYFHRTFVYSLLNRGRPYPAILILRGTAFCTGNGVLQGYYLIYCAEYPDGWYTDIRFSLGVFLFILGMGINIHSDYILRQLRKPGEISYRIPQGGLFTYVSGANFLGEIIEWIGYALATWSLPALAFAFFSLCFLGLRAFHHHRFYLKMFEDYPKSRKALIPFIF
The experiment in a line: In vitro inhibitory activity against Steroid 5-alpha-reductase type 2 at a concentration of 40 uM.

Experiment [3] has as its target T3, 3-oxo-5-alpha-steroid 4-dehydrogenase 2 (Homo sapiens, UniProt P31213).
T3 sequence (P31213 whole entry): T2 sequence (whole entry)
Description: In vitro inhibitory activity against Steroid 5-alpha-reductase type 2. The gist of the method:
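Type 2 SR enzyme preparation, with inhibitors prepared and tested as in the type 1 assay. The mixture of labelled (80 nM) and unlabelled testosterone substrate is incubated 1 h at 37 °C. Androgens are separated by HPLC and quantified by in-line flow radioactivity detection. The assay is calibrated with known type 2 inhibitors.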

Experiment [4] addresses T2, 3-oxo-5-alpha-steroid 4-dehydrogenase 2 (Homo sapiens). Description: In vitro inhibitory activity against Steroid 5-alpha-reductase type 2 at a concentration of 10 uM.

In turn, `CN1CC(c2ccc(Cl)cc2)CCC1=O` (centres undefined) came in with a half-maximal inhibitory concentration (IC50) in experiment [1] of 1.69 µM. In turn, `CN1C(=S)CC[C@]2(C)c3ccc(Cl)cc3CC[C@@H]12` yielded an inhibition in experiment [2] of 21.6%. The IC50 in experiment [1] stood at 0.183 µM.

Regarding `CN1C(=S)CC[C@@H]2c3ccccc3CC[C@H]21`, the inhibition in experiment [2] was found to be 19.9%. Besides, the IC50 in experiment [1] is 1.45 µM. In turn, `CN1CC(c2ccccc2)CCC1=O` (centres undefined) returned an inhibition in experiment [2] of 13.5%. Besides, inhibition in experiment [1] was half-maximal at 2.48 µM (IC50).

As to `CN1CC(c2ccc(Cl)cc2)CCC1=S` (centres undefined), in experiment [2], the inhibition turned out to be 14%. The compound further had an IC50 in experiment [1] of 3.36 µM. Consider `CN1CC(c2ccc(/C=C/c3ccccc3)cc2)CCC1=O` (centres undefined), for which the IC50 in experiment [3] was determined as 0.617 µM; in experiment [1] it was 0.107 µM. `CN1C(=S)CC[C@@]2(C)C1=CCc1cc(Cl)ccc12` registered an inhibition in experiment [2] of 13.2%. For the same compound, in experiment [1], the IC50 amounted to 0.377 µM. In the case of `O=C(O)c1ccc2c(c1)CCc1cc(/C=C/c3ccccc3)ccc1-2`, the IC50 worked out at 0.34 µM in experiment [3] and 0.152 µM in experiment [1].

As for `O=C(O)c1ccc2c(c1)CCc1cc(Br)ccc1-2`, in experiment [4], the inhibition was found to be 20%. In experiment [1], `CN1C(=O)CC[C@@]2(C)C1=CCc1cc(Cl)ccc12` gave an IC50 of 0.12 µM. In the case of `CN1CC(c2ccc(/N=N/c3ccccc3)cc2)CCC1=O` (centres undefined), the IC50 in experiment [3] is 0.579 µM; in experiment [1] it was 0.302 µM.
